Screening data: PubChem, Sanford-Burnham Center for Chemical Genomics
The list is not random: actives were taken first. Their share in the collection is about 2.3%.
Rpn11 inh – inhibitors of human proteasome Rpn11; O00487; human 26S proteasome, Ub4-pepOG fluorescence polarization; 20S core pre-blocked with epoxomicin; inhibition, % at 20 µM; 360,000 tested, 0.59% active;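 active means inhibition at 20 µM, scaled to each plate's controls, above about 33%, limit read from the data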
DNMT1 block – inhibitors of human DNMT1. P26358. DNMT1 molecular beacon, Hinp1I cleavage, fluorescence. inhibition (reported as % activation of signal), % at 10 µM. AID 588458. 360,000 tested, 0.83% active
SKN-1 block – inhibitors of C. elegans SKN-1; 360,000 tested, 0.49% active; inhibition, % at 21.8 µM; C. elegans VP596 Pgst-4::GFP/RFP ratio, acrylamide-induced, 24 h; AID 624304;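 active means interference check ratio from 0.5 to 1.5 plus GFP to RFP signal ratio inhibition reaching or exceeding a fixed threshold, cut at about 30% in these data, passing the limit was not always enough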
SUMO1-SIM PPI – alters human SUMO1 binding to SIM partners; AID 602429; inhibition, % at 20 µM; 360,000 tested, 0.33% active; SUMO1 binding to a labelled peptide, TR-FRET, 1 h; in the data active means inhibition above about 37%
CSN inh – CSN deneddylation inhibition. 360,000 tested, 0.38% active. Q92905. AID 651999. inhibition, % at 12.5 µM. Purified CSN, SCF-Nedd8-OG deneddylation, fluorescence polarization;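 active means pattern-corrected inhibition above about 35%, with an unprinted fluorescence ratio check between 0.5 and 1.5, limit read from the data, passing the limit was not always enough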
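Assay system: purified human Csn5 enzyme expressed in HEK293T cells; measure: % inhibition; also added: SCFSkp2-Nedd8OG substrate at 10 nM final; technique: fluorescence polarization; times: reaction 90 min, room temperature; medium: Tris buffer pH 7.5, NaCl, DTT, Tween-20, trehalose, ovalbumin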
MT1-MMP act inh – blocks activation of human MT1-MMP; 360,000 tested, 0.061% active; HT1080 RFP-PRO-GFP cells, GFP/RFP ratio fluorescence, overnight; percent of plate control window, DMSO zero; P50281; GFP/RFP ratio change, % at 20 µM;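 active means GFP/RFP ratio change of at least 30% with cell ATP level not reduced by more than half and red fluorescence within 50% of control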
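Read-out: GFP/RFP fluorescence ratio; Test system: RFP-PRO-GFP reporter HT1080 cells; Compound dosing: single-point 20 µM compound, 1% DMSO; Times: overnight compound exposure at 37 °C.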
MT1-MMP conf – MT1-MMP (human) activation inhibition, single-concentration validation. HT1080 RFP-PRO-GFP cells, GFP and RFP fluorescence ratio, overnight. AID 652235. 200 tested, 10% active. inhibition, % at 20 µM. shares compounds with MT1-MMP act inh;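 active means inhibition of at least 50% in the primary cell screen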
CSN5 deneddyl – Csn5 (human) deneddylation inhibition, single-concentration validation; Csn5 deneddylation of SCF-Nedd8OG, fluorescence polarization, 90 min; inhibition, % at 16.6 µM; 540 tested, 62% active; shares compounds with CSN inh
MMP2 cntr CSN – blocks human MMP-2 in a CSN deneddylation counter-screen; shares compounds with CSN inh; recombinant MMP-2, FRET substrate fluorescence, 60 min; inhibition, % at 16.6 µM; 540 tested, 33% active; AID 720655;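 active means corrected plate-normalized z-score of 5 or more, or -5 or less, or inhibition of 15% or more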
Target sequence (P08253 whole entry, looked up): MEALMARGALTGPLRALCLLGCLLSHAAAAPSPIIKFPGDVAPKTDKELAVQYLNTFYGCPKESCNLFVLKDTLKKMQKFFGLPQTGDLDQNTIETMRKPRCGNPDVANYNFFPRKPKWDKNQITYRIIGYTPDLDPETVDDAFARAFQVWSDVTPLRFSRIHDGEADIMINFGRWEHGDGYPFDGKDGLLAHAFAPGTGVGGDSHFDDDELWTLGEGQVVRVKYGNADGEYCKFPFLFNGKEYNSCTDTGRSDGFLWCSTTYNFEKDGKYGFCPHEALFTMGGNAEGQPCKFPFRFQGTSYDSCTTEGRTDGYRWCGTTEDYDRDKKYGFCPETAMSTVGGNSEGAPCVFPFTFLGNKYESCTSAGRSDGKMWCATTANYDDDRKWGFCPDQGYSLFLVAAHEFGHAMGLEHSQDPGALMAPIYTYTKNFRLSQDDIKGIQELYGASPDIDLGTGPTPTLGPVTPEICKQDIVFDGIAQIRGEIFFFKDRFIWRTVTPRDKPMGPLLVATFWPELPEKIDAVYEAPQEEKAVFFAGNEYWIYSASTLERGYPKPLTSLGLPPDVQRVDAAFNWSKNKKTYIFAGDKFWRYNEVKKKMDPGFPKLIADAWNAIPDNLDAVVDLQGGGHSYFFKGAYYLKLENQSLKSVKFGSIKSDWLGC
Thrombin counter – thrombin (bovine) inhibition, counter-screen for CSN hits. shares compounds with CSN inh. bovine thrombin cleavage of Ub4-pepOG, fluorescence polarization. inhibition, % at 16.6 µM. 540 tested, 49% active. AID 720656;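 active means inhibition at or above a set limit, with a fluorescence interference ratio between 0.5 and a set maximum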
Numbers stand for hits; i = inactive; nt = no result shown. Unless noted, no stated cut-off is given here; in the data, active means inhibition above about 50%; inactive means the rest.

SMILES | Rpn11 inh | DNMT1 block | SKN-1 block | SUMO1-SIM PPI | CSN inh | MT1-MMP act inh | CSN5 deneddyl | MMP2 cntr CSN | Thrombin counter | others
CCOCCCn1c(N)c(C(=O)Nc2sc3c(c2C(=O)OC)CCCC3)c2nc3ccccc3nc21 | i | i | i | i | 52 | i | 93 | i | i
CCOC(=O)[C@]12Cc3cc(C)ccc3[C@H]1N(C1CCCCC1)C(=O)c1cc(OC)ccc12 | nt | nt | i | i | i | i | nt | nt | nt
Cc1cc(C)cc(N2C(=O)/C(=C\c3ccc(N4CCN(C)CC4)o3)C(=O)NC2=S)c1 | nt | i | i | i | 76 | i | 103 | -48 | i
COc1ccc(/C=C2/C(=O)N(Cc3ccco3)C(=O)N(C(C)C)C2=O)cc1 | 171 | 94 | i | 43 | 99 | i | i | i | 56
O=C(CF)NC(Nc1cccc2cccnc12)C(Cl)(Cl)Cl (stereo unspecified) | i | i | i | i | i | 49 | nt | nt | nt | MT1-MMP conf=i
O=C1NC(=O)N(c2cccc(Cl)c2)C(=O)/C1=C\c1ccc(Sc2nc3ccccc3[nH]2)o1 | 58 | i | i | i | 38 | i | i | i | 25
O=C(O)c1cccc2c1NC(C(=O)O)C1CC(Sc3ccccc3[N+](=O)[O-])C(Cl)C21 (stereo unspecified) | i | 104 | i | 88 | i | 38 | nt | nt | nt | MT1-MMP conf=i
CC[n+]1c(/C=C/N(C)c2ccccc2)sc2ccc(Cl)cc21 | i | i | i | i | i | 52 | nt | nt | nt | MT1-MMP conf=i
COC(=O)C1=C(c2ccc(OC(F)(F)F)cc2)C[C@@H]2CC[C@H]1N2C(=O)NCCc1ccccc1 | i | i | i | i | i | 31 | nt | nt | nt | MT1-MMP conf=i
O=C1NC(=O)N(c2ccc3c(c2)OCO3)C(=O)/C1=C/c1ccc(N2CCCCC2)o1 | nt | i | i | i | i | i | nt | nt | nt
O=C(/C=C/c1ccccc1)c1c(O)n(CCc2ccccc2)c(=O)[nH]c1=O | i | i | i | i | i | i | nt | nt | nt
CCOC(=O)c1c(-n2c(C)cc(/C=C3/C(=O)NC(=O)N(CC)C3=O)c2C)sc2c1CCCC2 | i | i | i | i | i | i | nt | nt | nt
CCOC(=O)c1cc2c(cn1)[C@@H](CCO)NC2 | i | i | i | i | i | i | nt | nt | nt
O=C1NC(=O)N(Cc2ccc(F)cc2)C(=O)/C1=C\c1ccc([N+](=O)[O-])s1 | i | i | i | 58 | 35 | i | i | 15 | i
CCOc1ccc2nc(N=Nc3c(O)[nH]c(=S)[nH]c3=O)sc2c1 | i | i | i | i | i | 59 | nt | nt | nt | MT1-MMP conf=i
O=C(O)CCn1cc(C=C2C(=O)NC(=S)NC2=O)c(-c2ccccc2)n1 | i | i | i | i | i | i | nt | nt | nt
c1cc2c(cc1-c1ccc3c(c1)OCO3)CNCc1cnnn1-2 | i | i | i | i | i | i | nt | nt | nt
COc1ccc(CN2C(=O)NC(=O)/C(=C/c3ccc([N+](=O)[O-])s3)C2=O)cc1 | 51 | 51 | i | 65 | 42 | i | i | i | i
CCC1(C)OC(c2ccccc2)=C/C(=C/C=C2C(=O)NC(=O)NC2=O)O1 (stereo unspecified) | nt | i | 48 | i | 78 | i | 139 | i | 51
O=C1NC(=O)N(Cc2ccc(F)cc2)C(=O)/C1=C\c1ccc(N2CCCC2)cc1 | nt | i | 39 | i | 38 | i | 98 | i | i
CC(C)OC(=O)c1c(N)n(CC2CCCO2)c2nc3ccccc3nc12 (stereo unspecified) | i | i | i | 42 | i | 37 | nt | nt | nt | MT1-MMP conf=i
COc1ccc(N2C(=O)NC(=O)/C(=C\c3ccc([N+](=O)[O-])s3)C2=O)cc1 | i | i | i | i | i | i | nt | nt | nt
COc1ccc(NC(=S)N2Cc3ccccc3-n3nncc3C2)c(OC)c1 | i | i | i | i | i | i | nt | nt | nt
COc1cc2c(cc1OC)-c1c3c(cc4c1[C@@H](C2)N(C)CC4)OCO3 | i | i | i | i | i | 33 | nt | nt | nt | MT1-MMP conf=i
COc1ccc(CN(CCc2c[nH]c3ccccc23)Cc2ccc(OC)cc2)cc1 | i | i | i | i | i | i | nt | nt | nt
SMILES | Rpn11 inh | DNMT1 block | SKN-1 block | SUMO1-SIM PPI | CSN inh | MT1-MMP act inh | CSN5 deneddyl | MMP2 cntr CSN | Thrombin counter | others
C[C@]12CC[C@@H](O)CC1=CCC1C2CC[C@@]2(C)C1CC[C@@H]2O (stereo partly specified) | i | i | i | i | i | i | nt | nt | nt
CCn1nc(/C=C/c2ccccc2)nc2c(=O)n(C)c(=O)nc1-2 | i | 108 | i | i | 59 | i | i | i | i
CCOC(=O)[C@]12Cc3cc(C)ccc3[C@H]1N(C(C)C)C(=O)c1ccccc12 | nt | nt | i | i | i | i | nt | nt | nt
O=C1NC(=O)C(=Cc2ccc(N3CCOCC3)o2)C(=O)N1 | nt | i | i | i | i | i | nt | nt | nt
CCCCn1c(N)c(C(=O)OCCOC)c2nc3ccccc3nc21 | i | i | i | i | i | i | nt | nt | nt
O=C(CN1CCN(Cc2cccc(Cl)c2)C1=O)N1CCC2(CC1)OCCO2 | i | i | i | i | i | i | nt | nt | nt
C=CCN1C(=O)/C(=C/c2cccs2)C(=O)NC1=S | i | i | i | i | i | 35 | nt | nt | nt | MT1-MMP conf=i
CC(C)C(O)(C(=O)OCC1=CCN2CCC(O)C12)C(C)O (stereo unspecified) | i | i | i | i | i | i | nt | nt | nt
